Data reported in ChEMBL document CHEMBL1141183, “Development of potent mu-opioid receptor ligands using unique tyrosine analogues of endomorphin-2” (J Med Chem, 2005).
pIC50, pKi: −log10 of the molar value. Activity calls are given as the source filed them. The calls are words filed in the database; no cut-off is given here.

Key:
[1] = molecular target: Delta-type opioid receptor (Rattus norvegicus, UniProt P33533); assay: Inhibition of [3H]DPDPE binding to delta-Opioid receptor
Summary of the method: (§1)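 Synaptosomal membranes preincubated to remove endogenous opioids, washed, stored at -80 °C with protease inhibitor. μ sites labelled with [3H]DAMGO, δ with [3H]DPDPE; nonspecific binding set by 2 µM unlabelled peptide. Filtration on polyethylenimine-soaked GF/C filters, scintillation counting. Five to seven peptide doses in duplicate, several preparations. Ki by Cheng-Prusoff.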

[2] = molecular target: Delta-type opioid receptor (Mus musculus, UniProt P32300); assay: In vitro inhibition of opioid receptor delta using mouse vas deferens; format: tissue-based
[3] = molecular target: Mu-type opioid receptor (Cavia porcellus, UniProt P97266); assay: In vitro inhibition of opioid receptor mu using isolated guinea pig ileum; format: tissue-based
Summary of the method: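 Myenteric plexus longitudinal muscle strips (2-3 cm) from small intestine of male Hartley guinea pigs, in organ bath with physiological salt buffer, pH 7.5, for μ-receptor agonism.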

[4] = molecular target: Opioid receptors; mu & delta (Rattus norvegicus) (UniProt P33533+P33535); assay: Relative binding to delta and mu Opioid receptors (ratio of Ki); format: protein assay
[5] = molecular target: Mu-type opioid receptor (Rattus norvegicus, UniProt P33535); assay: Inhibition of [3H]DAMGO binding to mu-Opioid receptor; summary of the method: as §1
[6] = species on record: Mus musculus; assay: Inhibition of electrically evoked contraction in mice by tail flick method; nd=None detected; format: functional, organism-based

Mu-type opioid receptor (Rattus norvegicus, UniProt P33535), sequence (P33535 whole entry): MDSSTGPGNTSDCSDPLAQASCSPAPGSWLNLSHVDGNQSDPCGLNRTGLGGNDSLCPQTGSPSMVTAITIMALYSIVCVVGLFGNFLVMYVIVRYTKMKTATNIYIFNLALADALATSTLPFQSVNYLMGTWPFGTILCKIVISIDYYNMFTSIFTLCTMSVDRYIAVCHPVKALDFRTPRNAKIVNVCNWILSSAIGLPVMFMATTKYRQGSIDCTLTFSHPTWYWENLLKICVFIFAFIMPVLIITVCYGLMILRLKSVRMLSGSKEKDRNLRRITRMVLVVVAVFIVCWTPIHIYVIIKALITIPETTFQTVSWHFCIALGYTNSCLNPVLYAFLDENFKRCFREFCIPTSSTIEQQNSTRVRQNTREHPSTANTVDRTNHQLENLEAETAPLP
Mu-type opioid receptor (Cavia porcellus, UniProt P97266), sequence (P97266 whole entry): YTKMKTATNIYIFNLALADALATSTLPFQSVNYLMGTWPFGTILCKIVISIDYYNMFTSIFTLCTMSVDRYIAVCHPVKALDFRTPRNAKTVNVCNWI
Delta-type opioid receptor (Rattus norvegicus, UniProt P33533), sequence (P33533 whole entry): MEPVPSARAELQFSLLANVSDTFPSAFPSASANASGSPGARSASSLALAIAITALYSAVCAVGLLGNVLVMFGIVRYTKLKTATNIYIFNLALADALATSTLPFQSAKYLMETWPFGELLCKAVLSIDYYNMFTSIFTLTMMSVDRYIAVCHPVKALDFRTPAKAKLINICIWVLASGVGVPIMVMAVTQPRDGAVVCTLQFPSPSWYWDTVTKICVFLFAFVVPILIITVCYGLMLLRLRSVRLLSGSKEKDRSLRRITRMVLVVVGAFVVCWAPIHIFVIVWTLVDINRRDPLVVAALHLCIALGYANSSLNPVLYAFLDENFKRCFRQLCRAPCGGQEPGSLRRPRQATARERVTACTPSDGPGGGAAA
Opioid receptors; mu & delta (Rattus norvegicus), sequence (P33533 whole entry, looked up): as the sequence (P33533 whole entry) above
Opioid receptors; mu & delta (Rattus norvegicus), sequence (P33535 whole entry, looked up): as the sequence (P33535 whole entry) above
Delta-type opioid receptor (Mus musculus, UniProt P32300), sequence (P32300 whole entry): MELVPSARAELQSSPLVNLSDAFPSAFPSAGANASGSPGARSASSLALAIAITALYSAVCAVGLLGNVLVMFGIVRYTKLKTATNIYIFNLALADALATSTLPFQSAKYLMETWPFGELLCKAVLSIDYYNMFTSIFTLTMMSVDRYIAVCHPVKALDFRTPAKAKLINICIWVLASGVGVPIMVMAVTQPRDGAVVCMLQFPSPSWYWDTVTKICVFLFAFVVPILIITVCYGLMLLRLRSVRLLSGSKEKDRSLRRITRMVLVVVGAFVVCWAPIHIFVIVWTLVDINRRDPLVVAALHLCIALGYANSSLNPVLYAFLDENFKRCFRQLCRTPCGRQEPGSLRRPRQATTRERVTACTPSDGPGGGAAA

Row | Compound | pKi [1] | pIC50 [2] | pIC50 [3] | Ratio [4] | pKi [5] | inhibition [6]
1 | Cc1cc(O)c(C)c(C)c1C[C@H](N)C(=O)N1CCC[C@H]1C(=O)N[C@@H](Cc1ccccc1)C(=O)N[C@@H](Cc1ccccc1)C(N)=O | 6.23 | 7.33 | 8.64 | 5350 | 9.95 | 
2 | CC(C)c1cc(O)cc(C(C)C)c1C[C@H](N)C(=O)N1CCC[C@H]1C(=O)N[C@@H](Cc1ccccc1)C(=O)N[C@@H](Cc1ccccc1)C(N)=O | 6.98 | < 5.00 | 6.52 | 46 | 8.64 | inactive
3 | CCc1cc(O)cc(CC)c1C[C@H](N)C(=O)N1CCC[C@H]1C(=O)N[C@@H](Cc1ccccc1)C(=O)N[C@@H](Cc1ccccc1)C(N)=O | 7.16 | 7.33 | 9.04 | 830 | 10.08 | 
4 | Cc1cc(O)cc(C(C)C)c1C[C@H](N)C(=O)N1CCC[C@H]1C(=O)N[C@@H](Cc1ccccc1)C(=O)N[C@@H](Cc1ccccc1)C(N)=O | 6.72 | 6.22 | 7.97 | 1270 | 9.82 | 
5 | CCc1cc(O)cc(C)c1C[C@H](N)C(=O)N1CCC[C@H]1C(=O)N[C@@H](Cc1ccccc1)C(=O)N[C@@H](Cc1ccccc1)C(N)=O | 7.25 | 8.97 | 9.21 | 884 | 10.20 | 
6 | Cc1cc(O)ccc1C[C@H](N)C(=O)N1CCC[C@H]1C(=O)N[C@@H](Cc1ccccc1)C(=O)N[C@@H](Cc1ccccc1)C(N)=O | 6.28 | 7.54 | 9.03 | 4000 | 9.88 | 
